In the EternaBench riboswitch data:

Test system: MS2 coat protein
Experiment: apparent Kd, MS2 coat protein; higher = weaker binding; RNA-MaP array; FMN 200 µM where present
Procedure, shortened: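 The titrant was SNAP-549-labelled MS2 coat protein, run from 0.7 or 1.5 nM in doubling steps to 3 µM. It was applied to designs transcribed by stalled E. coli RNA polymerase on Illumina sequencing-chip clusters, without ligand first and then with constant ligand, in 100 mM Tris-HCl pH 7.5, 80 mM KCl, 4 mM MgCl2, BSA, DTT, yeast tRNA and Tween-20. The apparent Kd is the median of filtered per-cluster binding-curve fits, with green signal normalised to red-channel RNA signal and control-cluster median Fmax.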

[1] = designed as: OFF switch for flavin mononucleotide, no ligand
[2] = ligand present: flavin mononucleotide, designed as: OFF switch for flavin mononucleotide
[3] = designed as: ON switch for flavin mononucleotide, no ligand
[4] = ligand present: flavin mononucleotide, designed as: ON switch for flavin mononucleotide

Sequence | apparent Kd [1] | apparent Kd [2] | apparent Kd [3] | apparent Kd [4]
AUCCGACAUGAGGAUCACCCAUGUCAGGAUAUGGACUGACACCGAAAGAGUGGAGGAACCAGAAGGGACUGGGC | 27.7 nM | 46.5 nM | – | –
UGUGAGUUGAUCUUAGAUCGGAGUACAUGAGGAUCACCCAUGUAGGAUAUUCAAAGACGCAGAUAGAAGAAGGACAUAGGUUUC | 15.1 nM | 13.8 nM | – | –
CCAGCGUGUGUGAGGAUAUGCUGGUCCUUGGAUCAGCAGAAGGCACAUGAGGAUCACCCAUGUGAGUACGUUGG | 16.9 nM | 59.4 nM | – | –
UGGUACUAGGGAGGAUAUGGGAAGAUACAUGAGGAUCACCCAUGUUUAACAAUGCCGAGAGGCAACUAGAAGGCCCUAGUACCU | – | – | 227 nM | 15.5 nM
GGGUACAUCGGAGGAUAUCAUGUAAAUACAUGAGGAUCACCCAUGUCGAUGGAGACACCGGAGAUUGAGAAGGCCGAUGUACCG | – | – | 643 nM | 23.5 nM
GUAGAGUCAGGAUAUACGAGAUCGAAAGAUCGUCGAUCCUUACAUGAGGAUCACCCAUGUAGAAGGGACUCUAC | 22.7 nM | 238 nM | – | –
UUGGAGUUCGUAGGAUAUGUAGGAUAUUCCUACAUGAGGAUCACCCAUGUAUGCAUGGAAGAAGGACAGAAGGACGAGCUCCAU | – | – | 184 nM | 13 nM
GAUCCUUCUGUUAGGAUAUGCUUUGGGCUUCCGCUGCAGAAGGAACAUGAGGAUCACCCAUGUCCGAUGCCGUC | 74 nM | 89.4 nM | – | –
CUCUUGUUAGGAUAUCAAACUGGCGGCGGAGCCGGCAGUAGUGAGAAGGGACAUGAGGAUCACCCAUGUAAGAA | 81.9 nM | 155 nM | – | –
GGAAAACAUGAGGAUCACCCAUGUGAGGAUAUUGAAACAAACAAAACAAACAAACAAACAAGAAGGCACAGGAA | 26.1 nM | 25.5 nM | – | –
CGGAUUAUGUGAGGAUAUAAUCGUUUCCAUUGAUUAGAAGGCACAUGAGGAUCACCCAUGUGGCAUGUAAUGCCAUGUGACGCU | 442 nM | 41.3 nM | – | –
AAUUCAAACAGAGGAUAUUGUUUAUCUCUAUUGCAAGAAGGCUGAUCUUACUACUUACUUAUGAAACAUGAGGAUCACCCAUGU | – | – | 36.6 nM | 31.8 nM
GGACGUGUCGUUUACAUGAGGAUCACCCAUGUCGAUGGACAUGAGGAUAUGGAUCCGAAUCGGAUCCAGAAGGCAUGCACGUCC | – | – | 85.3 nM | 18.9 nM
ACAUUUAAUACAGGAUAUGUUAGUAUACAGUAGAUUGGUUAUUACACAACAACAGAAGGGUAGAACAUGAGGAUCACCCAUGUA | – | – | 85.1 nM | 55.3 nM
CCUAUGUGAGGAUAUCACUGGUCUUCUUUUAUUUUUUACAGUGAGAAGGCACAUGAGGAUCACCCAUGUCGGUG | 107 nM | 36.4 nM | – | –
CAGUACUGAGGAUAUACAUGAGGAUCACCCAUGUGUUCCAGGUAGGAAACUAGCAAAAGUAGAAGGCAGUACUG | 19 nM | 127 nM | – | –
UUACUCAUGUAAGGAUAUGCAGCCGUUUCGGCUGCAGAAGGUACUAUAAUACAUGAGGAUCACCCAUGUCUCUAUUAUUUAGUG | – | – | 52.8 nM | 87.5 nM
UAAAUGUGAGGAUAUCAGGUGUGCUAGCGAACUGGUACAUCUGAGAAGGCACAUGAGGAUCACCCAUGUUCCUU | 17 nM | 61.5 nM | – | –
GAAUUAAAGAUCCAAUUUUACAACAUGAGGAUCACCCAUGUGCAGGAUAUCGUGUGUUUUAUAUUCGAGAAGGGCAAAUACAUU | 100 nM | 187 nM | – | –
AUGCAGCCACCACAGGAUAUACGUGGAUCGACAUGAGGAUCACCCAUGUAUAUCCUAAUAAUUGCGUAGAAGGGUGGUCGGCUGG | – | – | 555 nM | 81.8 nM
GAGUAGUUGAAAGGAUAUCGAUUGUUAUAGAAUCGAGAAGGUUCUAACAUGAGGAUCACCCAUGUAGGACUAUUCCUGUGUAUC | – | – | 12.9 nM | 11 nM
ACGAGUAAAGCAGGAUAUCUAUUGUCUCUGUAACAUGAGGAUCACCCAUGUAGAGAAGGGCUUAGUCAUACACUUCGAAGUUGC | 9.78 nM | 9.77 nM | – | –
CAUUUACAGGGAGGAUAUACAUGAGGAUCACCCAUGUCAUCAUACGAUCUUUCUUUUGUAUGAGUGUAGAAGGCCCAACUACCA | 13.6 nM | 14.6 nM | – | –
GUGUAGACAGGAUAUGCUUUGAGCAUAUGAGAGUAUGCUCGACAUGAGGAUCACCCAUGUAGAAGGGUCUACAC | 12.1 nM | 12.9 nM | – | –

Sequence | apparent Kd [1] | apparent Kd [2] | apparent Kd [3] | apparent Kd [4]
AAGAAACAUGAGGAUCACCCAUGUAAUAAUAUGGGAGGAUAUACAAGGACAAUAGUCAAGGUAGAAGGCCUAAGAA | – | – | 175 nM | 27.5 nM
CACGGUGAUGUAGGAUAUACGCUGGAAUACAGCGUAGAAGGACAUGAGGAUCACCCAUGUAAAGUGUCUCCGAAUAACACCGUG | 33.8 nM | 63.3 nM | – | –
CUUUUGUGAGGAUAUCAGUAGUAAUAAAAUAAAAUAACUACUGAGAAGGCACAUGAGGAUCACCCAUGUUCCUC | 32 nM | 145 nM | – | –
GUUUGUUAUUAGAAGGUGCCAGCGAGAGCUGCACAUGAGGAUCACCCAUGUUGUCGGUGACGACGCAAGGAUAUGGUGGUGGAU | – | – | 715 nM | 169 nM
GGAUGAUUAAUAGGAUAUUAUUUGUAAUUUGGUUAAGAAGGAUUAAUGAUUUAAACGACCUGUUACAUGAGGAUCACCCAUGUU | – | – | 95.5 nM | 74.1 nM
UGGGAACGAGGAUAUCGAUGGUGGAACAUGAGGAUCACCCAUGUAUGAGAUAGUGUAGUUCGAGAAGGCGUUAAGU | 68.6 nM | 33.8 nM | – | –
CCAACGUACAAUUUAGAUCUACAUGAGGAUCACCCAUGUACGGAGGAUAUCAGCUCGAAUAGAGCUGAGAAGGCCGAAUUAAUU | – | – | 371 nM | 89.4 nM
GUAUAUAUUACAUGAGGAUCACCCAUGUCAGAACGGGUAAUCAGAAGGUAUUAUUAGAGAAAGGGUAAGGAUAUGAUUAUAUAC | – | – | 577 nM | 321 nM
GGAUUACAAAUUUAUUUAAUUCACAUGAGGAUCACCCAUGUGUAGGAUAUGCUAGUUAAGUAAUAGCAGAAGGACAUGUGCCUU | 8.82 nM | 9.26 nM | – | –
GCGCUUAUACAGAAGGCCAUAUACAUGAGGAUCACCCAUGUUACAUGGUGGAGGAUAUGUUAUUUAUUACAGGUAGAUGAGCGC | – | – | 4.71 nM | 5.32 nM
GAUGACAUGAGGAUCACCCAUGUGAUGGUUUGAGGUGGUUACAGAAGGGACGUAUAGUGGUGUGGUCAGGAUAUGUAGAAUCUU | – | – | 157 nM | 42.1 nM
GUCAGCUCGUGAGGAUAUACAUGAUAGAUCGAUUAAUUAAUUAAUUUAACAUGAGGAUCACCCAUGUAGAAGGUACGAGCUGAC | 52 nM | 66.3 nM | – | –
GGUACUCAAAGAGUACUUGGUCGAACAUGAGGAUCACCCAUGUAGGAUAUGCAAAGCAAGAAGUAGCAGAAGGACAUGUGCAGC | 13.5 nM | 36.1 nM | – | –
AUUACAUGAGGAUCACCCAUGUACAGCACGUUUCAAAACAGUGAGGAUAUACGAAAUGUAGGAACGUAGAAGGCACUGGGUGCA | – | – | 98.3 nM | 34.2 nM
GUCAGCUCGUGAGGAUAUACAUGUGCUGGAGACAGCACUAAUAGAAUCACAUGAGGAUCACCCAUGUAGAAGGCACGAGCUGAU | 17 nM | 41.2 nM | – | –
CAGGAGAACACAGGAUAUCCGUAAGACAUGAGGAUCACCCAUGUUUGUGGCCCGCCAGGGCUGACGGAGAAGGGUGACUCGCAC | – | – | 9.04 nM | 5.81 nM
CGCUAUGAUGGGUUUAAUGGAGCAUAGGAUAUGCUUGUACAUGAGGAUCACCCAUGUUAUAUUUUGCAGAAGGGUGCAUUUGCG | – | – | 284 nM | 95.3 nM
GGACGAAGUGUGAGGAUAUGCUGGUCCUUGGAUCAGCAGAAGGCACAUGAGGAUCACCCAUGUGGUAAACGUCC | 114 nM | 746 nM | – | –
UGGUUGUCAGGAUAUUGGGUUUUUAACUUUAGUUUUAUAUUCGAGAAGGGACAUGAGGAUCACCCAUGUUACGU | 32.7 nM | 37.6 nM | – | –
GCUAUCGAACAGAAGGGACCGCGGCCGUGGCGGUCAGGAUAUGUAUGCAGUAGUGCCUACAUGAGGAUCACCCAUGUCCGCCGC | – | – | 629 nM | 218 nM
AUGAGUAAAGCAGGAUAUCUAUUGUCUCUGAAACAUGAGGAUCACCCAUGUAGAGAAGGGCUAAGUCUUACUCUUCGGAGUUGA | 9.98 nM | 10.3 nM | – | –
GACACUAGUGUUAGGAUAUGUGUGAGGGACCGCAAACAGAAGGAACAUGAGGAUCACCCAUGUGAUGGUUCUGA | 21.5 nM | 20.4 nM | – | –
UUAGCGUAAGUAAGGAUAUGCUGGUCGAAAGACCAGCAGAAGGUACAUGAGGAUCACCCAUGUGGAUUCGUUAU | 27.8 nM | 92.6 nM | – | –
AGAUAUGAUGCAGGAUAUCUAUCUUGAAUGAGGAGAGAAGGGCAAGUAGAUAGAUAAGCCUCAUGACAUGAGGAUCACCCAUGU | 14.8 nM | 15.2 nM | – | –
